Reference: ChEMBL document CHEMBL2146365, “Design and synthesis of EGFR dimerization inhibitors and evaluation of their potential in the treatment of psoriasis” (Bioorg Med Chem, 2012)

How the values were obtained:
[1] = Growth inhibition of HPV-16 transformed human CCD-1106 cells after 72 hrs by MTT assay; format: functional; settings: CCD-1106, 72 h
How it was run: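 Cells were seeded at 10,000 cells/well in keratinocyte serum-free medium with L-glutamine, bovine pituitary extract and EGF, at 37 °C under 5% CO2, and attached overnight. Eight drug concentrations were run with six in-plate replicates, DMSO <1%, for 72 h. MTT (0.5 mg/ml) was added for 2 h, formazan was dissolved in 90% isopropanol/10% DMSO and A590 was read. Growth is expressed relative to the untreated control.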

[2] = biological target: Epidermal growth factor receptor (Homo sapiens) (UniProt P00533); assay: Inhibition of phosphorylated EGFR dimerization in HPV-16 transformed human CCD-1106 cells at 134.5 uM after 30 mins by densitometric analysis; format: cell-based
How it was run: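 CCD-1106 cells were exposed to compounds for 30 min at 37 °C, then stimulated with EGF 50 ng/mL for 10 min. They were cross-linked with 2 mM BS3 for 30 min at room temperature and quenched with Tris (pH 7.5). Lysates were run on SDS-PAGE and immunoblotted for phospho-EGFR (Tyr1173) and total EGFR. The ~340 kDa dimer band was quantified by densitometry against the no-inhibitor control.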

[3] = biological target: Epidermal growth factor receptor (Homo sapiens) (UniProt P00533); assay: Inhibition of EGFR-mediated ERK1 phosphorylation in HPV-16 transformed human CCD-1106 cells at 161.1 uM after 30 mins by densitometric analysis; format: cell-based
How it was run: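 CCD-1106 cells were treated with compound for 30 min at 37 °C, then stimulated with EGF. Lysates were separated by SDS-PAGE, blotted to nitrocellulose and blocked in 3% BSA/NaTT. Blots were probed with p-ERK (E-4) or p-p38 (D-8) antibodies, detected by ECL and quantified by densitometry.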

[4] = Antioxidant activity in bovine brain assessed as inhibition of iron-ascorbate-induced lipid peroxidation by thiobarbituric acid test; format: functional, tissue-based, Bos taurus
How it was run: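 Hit compounds were tested for inhibition of lipid peroxidation by the thiobarbituric acid (TBA) assay. Propyl gallate served as the standardizing positive control, tested at 100 µM.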

Chain of Epidermal growth factor receptor (Homo sapiens) (P00533 whole entry): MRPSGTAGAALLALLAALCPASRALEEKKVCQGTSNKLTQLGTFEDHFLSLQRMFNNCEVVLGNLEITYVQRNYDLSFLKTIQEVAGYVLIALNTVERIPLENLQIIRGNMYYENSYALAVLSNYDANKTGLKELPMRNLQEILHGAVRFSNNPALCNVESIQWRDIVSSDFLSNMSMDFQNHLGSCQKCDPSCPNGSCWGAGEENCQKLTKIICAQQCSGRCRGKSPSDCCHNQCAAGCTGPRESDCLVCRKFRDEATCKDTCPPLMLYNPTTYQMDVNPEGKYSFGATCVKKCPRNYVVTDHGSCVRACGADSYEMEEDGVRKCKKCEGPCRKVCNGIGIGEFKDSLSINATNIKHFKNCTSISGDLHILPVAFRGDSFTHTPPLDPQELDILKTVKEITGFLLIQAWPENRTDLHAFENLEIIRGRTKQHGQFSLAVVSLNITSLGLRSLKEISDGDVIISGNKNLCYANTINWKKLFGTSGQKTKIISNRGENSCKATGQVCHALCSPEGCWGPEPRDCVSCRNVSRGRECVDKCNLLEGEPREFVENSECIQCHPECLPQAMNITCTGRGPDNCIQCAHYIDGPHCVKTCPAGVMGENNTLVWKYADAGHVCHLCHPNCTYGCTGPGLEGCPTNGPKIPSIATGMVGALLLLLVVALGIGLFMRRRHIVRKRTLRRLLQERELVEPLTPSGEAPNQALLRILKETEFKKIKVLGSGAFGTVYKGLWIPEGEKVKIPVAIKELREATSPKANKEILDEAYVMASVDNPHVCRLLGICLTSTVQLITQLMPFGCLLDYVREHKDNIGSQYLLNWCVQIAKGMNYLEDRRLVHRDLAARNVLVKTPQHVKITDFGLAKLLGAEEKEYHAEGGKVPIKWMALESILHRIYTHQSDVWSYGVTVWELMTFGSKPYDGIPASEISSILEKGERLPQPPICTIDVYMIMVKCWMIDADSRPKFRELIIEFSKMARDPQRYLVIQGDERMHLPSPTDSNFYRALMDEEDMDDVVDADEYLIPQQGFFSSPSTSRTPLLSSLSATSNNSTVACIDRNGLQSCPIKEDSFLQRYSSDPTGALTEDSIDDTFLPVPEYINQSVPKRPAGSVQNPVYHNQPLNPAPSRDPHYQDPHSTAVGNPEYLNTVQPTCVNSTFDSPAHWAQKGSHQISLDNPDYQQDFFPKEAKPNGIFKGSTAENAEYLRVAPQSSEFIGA

| inhibition [2] | inhibition [3] | IC50 [4] | SMILES | GI50 ([1]; read-out: GI50) | GI50 ([1]; read-out: pGI50 (converted)) |
| --- | --- | --- | --- | --- | --- |
| – | – | – | CCOC(=O)c1ccccc1Cn1c(N/N=C\c2cc(OCC)c(OCC)c(OCC)c2)nc2c1c(=O)n(C)c(=O)n2C | 48.3 µM | 47.9 µM |
| – | – | – | CCOc1cc(/C=N\Nc2nc3c(c(=O)n(C)c(=O)n3C)n2Cc2ccccc2OC)cc(OCC)c1OCC | 5.16 µM | 5.13 µM |
| – | – | – | CCOc1cc(/C=N\Nc2nc3c(c(=O)n(C)c(=O)n3C)n2Cc2ccccc2C(=O)O)ccc1O | 178 µM | 178 µM |
| – | – | – | CCOC(=O)c1ccccc1Cn1c(N/N=C\c2ccc(O)c(OCC)c2)nc2c1c(=O)n(C)c(=O)n2C | 106 µM | 107 µM |
| – | – | – | CCOc1cc(/C=N\Nc2nc3c(c(=O)n(C)c(=O)n3C)n2Cc2ccc([N+](=O)[O-])cc2)ccc1O | 5.47 µM | 5.5 µM |
| – | – | – | CCOc1cc(/C=N\Nc2nc3c(c(=O)n(C)c(=O)n3C)n2Cc2ccc([N+](=O)[O-])cc2)cc(OCC)c1OCC | 18.9 µM | 19.1 µM |
| – | – | – | CCOc1cc(/C=N\Nc2nc3c(c(=O)n(C)c(=O)n3C)n2Cc2ccc(Cl)cc2)ccc1O | 5.21 µM | 5.25 µM |
| 47% | 12% | 400 µM | CCOC(=O)C1=C(C)NC(C)=C(C(=O)OCC)C1c1ccc(-c2ccc(Br)cc2)o1 | 4.09 µM | – |
| – | – | – | CCOc1cc(/C=N\Nc2nc3c(c(=O)n(C)c(=O)n3C)n2Cc2ccccc2C(=O)O)cc(OCC)c1OCC | 117 µM | 117 µM |
